Screening data from PubChem.
In the library only some 1.7% were active in any assay of this set; here they are far more common.
CaV13 ICDI inh = Primary screen for inhibitors of IQ motif and Ca2+-dependent inactivation inhibitor domain binding in CACNA1D, Förster resonance energy transfer in living cells, …; HEK cells, CFP/YFP FRET ICDI-IQ, plate reader, 10 min; percent FRET-ratio fall versus neutral wells; inhibition, % at 12.3 µM; 0.098% of 340,000 active; AID 743397;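 active means mean replicate inhibition of at least 30% and at least 1% of replicates passing that level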;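 further: 0% = median of the neutral control wells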
F508del corr = correctors of CFTR F508del function in bronchial epithelial cells | CFBE cells, YFP halide quenching; stimulated with forskolin plus potentiator P3; % fluorescence drop versus neutral controls | AID 720511 | 0.36% of 350,000 active | activity (quench increase), % at 7.58 µM;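 active means mean added fluorescence quench of at least 8% versus neutral control, with both replicates also reaching 8%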;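 further: cells transiently co-express mutant CFTR-F508del with the halide-sensitive YFP; corrector assay measuring rescue of mutant channel to the surface after 24 h compound exposure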
Cneo AK release = causes C. neoformans cell lysis. adenylate kinase release luminescence, 4 h; normalised: neutral wells 0, clomiphene wells 100. lysis activity, % at 15 µM. 0.2% of 360,000 active;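 active means mean lysis activity across replicates of at least 80%, whatever share of replicates individually reach that level; inactive means mean lysis activity below 80%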
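Schedule: static 4 h at 37 °C with compound, 1 h detection; system: C. neoformans cells; benchmarks: Clomiphene as positive control; buffer or medium: fresh YPD medium; measure: luminescence rise reflecting yeast cell lysis; measured by: luminescent adenylate kinase detection reagent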
rRNA inh HTS = inhibitors of bacterial rRNA selective over humanized ribosomes | 1.6% of 350,000 active | GFP signal change (wild-type ribosome), % (test concentration not listed) | E. coli WT GFP vs humanized-ribosome RFP mutants, fluorescence, 24 h; stronger effect = lower value; DMSO median 0, no signal -100;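 active means significant combined selectivity score with lowered wild-type GFP, culture density cut under 30%, mutant RFP and density less affected; inactive means any of these conditions unmet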
Active calls of the source: *; . = no result shown; + = active, no number; ! = a repeat was not active.

SMILES | CaV13 ICDI inh | F508del corr | Cneo AK release | rRNA inh HTS
CNC[C@H]1OCCCC[C@@H](C)Oc2ccc(NC(=O)Cc3ccccc3)cc2C(=O)N([C@@H](C)CO)C[C@H]1C | . | -1 | 14 | 8
CC(=O)c1c(COC(=O)c2ccccc2Cl)nc2ccccc2[n+]1[O-] | -14 | 0 | -3 | -35*
CC(C)NC(=O)N(C)C[C@@H]1Oc2ccc(NC(=O)NC3CCCCC3)cc2CC(=O)N([C@@H](C)CO)C[C@@H]1C | . | -3 | -1 | 4
COc1ccc(NC(=O)C2CC3C=CC2C3)c([N+](=O)[O-])c1 (stereo not drawn) | -6 | 1 | . | -22*
COc1ccc(C(=O)OCC(=O)c2ccc(F)cc2)cc1OC | -10 | 2 | -3 | -22*
Cc1ccccc1C(=O)Nc1ccc(C(=O)N/N=C/c2ccc(O)cc2)cc1 | -2 | -2 | -3 | 1
CCn1cc(CN2CCCC(CNS(=O)(=O)c3ccc(OC)cc3)C2)cn1 (stereo not drawn) | -6 | -2 | 0 | 13
C[C@H](CO)N1C[C@H](C)[C@@H](CN(C)C(=O)C2CC2)Oc2cc(-c3ccccc3)ccc2S1(=O)=O | . | -4 | . | -3
Oc1ccc(-c2nc3cnccn3c2Nc2ccc3c(c2)OCCO3)cc1 | -3 | -2 | -3 | -5
COc1ccc(C)cc1NC(=O)c1nn(C)c(C(=O)Nc2cc(C)ccc2OC)c1[N+](=O)[O-] | -5 | -1 | 11 | 14
Nc1c2ccccc2nc2ccccc12 | 40* | 20* | 0 | -43*!
C[C@H](CO)N1C[C@H](C)[C@@H](CN(C)C(=O)CN2CCOCC2)Oc2ncc(-c3cncnc3)cc2C1=O | -6 | 0 | 1 | 9
CNC[C@@H]1OCCCC[C@H](C)Oc2ccc(NC(=O)NC(C)C)cc2C(=O)N([C@H](C)CO)C[C@H]1C | . | -2 | 117* | 10
Clc1cncc(Cl)c1N/N=C/c1ccncc1 | -5 | . | 3 | -5
CCc1ccccc1S(=O)(=O)Cc1ccc(C(=O)N2CCN(c3ccccc3OC)CC2)o1 | 55* | -2 | 0 | -11
C/C(=N\N1CCN(Cc2ccc(Cl)cc2)CC1)c1ccc(F)cc1 | -5 | -1 | 6 | -18*
COc1ccc(N/N=C(\C#N)C(=O)NCCc2ccc(OC)c(OC)c2)cc1 | -6 | -2 | . | -38*
CCN(CC)CCN(C(=O)c1ccc2c(c1)OCCO2)c1nc2c(Cl)cccc2s1 | . | 0 | 0 | -22*
Cc1ccc(-n2c(C)cc(/C=N/NC(=O)Cn3c4ccccc4c(=O)c4ccccc43)c2C)cc1 | + | 1 | . | 4
Cc1noc(C)c1NC(=O)Nc1ccc2c(c1)C(=O)N([C@@H](C)CO)C[C@H](C)[C@H](CN(C)Cc1ccc(C(F)(F)F)cc1)O2 | . | 2 | -9 | 3
C[C@H]1CCCCO[C@H](CN(C)C(=O)Nc2ccc3c(c2)OCO3)[C@@H](C)CN([C@@H](C)CO)C(=O)c2cc(NC(=O)NC3CCCCC3)ccc2O1 | . | 1 | 35 | -2
C=CCn1c(Sc2ncc([N+](=O)[O-])s2)n[nH]c1=O | 0 | -11 | 1 | -28*
COC(=O)Cc1[nH]n(-c2nc3ccccc3s2)c(=O)c1C(C)=Nc1ccc(C)cc1 | -2 | -3 | . | -26*
COCCCNc1c2c3c(cccc3[nH]c1=O)C(=O)c1ccccc1-2 | -22 | 46* | -2 | 64
Oc1ccc(Br)cc1CNc1nccs1 | -5 | 1 | 1 | 3
SMILES | CaV13 ICDI inh | F508del corr | Cneo AK release | rRNA inh HTS
COc1ccc(OC)c(C(=O)COC(=O)c2cc(C)oc2C)c1 | . | . | 1 | .
O=C1OCCC1Sc1nc2cc(Cl)ccc2n1Cc1ccccc1 (stereo not drawn) | -3 | . | . | .
O=C1/C(=C/c2cccs2)SC(=S)N1CC(=O)N1CCCCC1CCO (stereo not drawn) | -2 | 0 | 2 | -25*
Nc1ccc(C2(c3ccc(N)cc3)c3ccccc3C(=O)c3ccccc32)cc1 | -3 | -1 | . | -32*
O=C(NC[C@H]1CC[C@@H]2[C@@H](CN2S(=O)(=O)c2ccccc2[N+](=O)[O-])O1)C1CCCC1 | . | 3 | . | .
COc1ccc2c(c1)CC/C(=C/c1cc(OC)c(OC)c(OC)c1)C2=O | -10 | 0 | . | -20*
Cc1noc(C)c1NC(=O)N(C)C[C@H]1Oc2ccc(NC(=O)Cc3ccccc3)cc2CC(=O)N([C@@H](C)CO)C[C@H]1C | . | -1 | -1 | 2
O=C(NCC[C@@H]1CC[C@H](NC(=O)c2cnccn2)[C@H](CO)O1)Nc1ccc(F)cc1 | . | 0 | -2 | 0
Cc1ccc(O)c(C(=O)/C=C/c2ccc3c(c2)OCCCO3)c1 | . | . | . | -13
O=S(=O)(Cc1ccccc1)N1CCCCN2[C@H](C1)[C@H](c1ccc(C#Cc3ccccc3)cc1)[C@@H]2CO | . | -1 | 0 | 3
C[C@H](CO)N1C[C@H](C)[C@@H](CN(C)S(C)(=O)=O)OCCCC[C@H](C)Oc2ccc(NC(=O)Nc3ccc(F)cc3)cc2C1=O | . | -1 | 5 | -3
S=c1[nH]c2cc(Cl)ccc2s1 | -7 | -2 | . | -26*
C[C@H](CO)N1C[C@H](C)[C@H](CN(C)CC2CC2)Oc2c(NS(=O)(=O)c3ccc(Cl)cc3)cccc2C1=O | . | 4 | -1 | -1
O=C(NCCN1CCN(Cc2ccccc2)CC1)Nc1cc(Cl)cc(Cl)c1 | -5 | 0 | -4 | -49*
Cc1ccc(NCCCn2cnc3c(OCc4ccccc4)ncnc32)cc1C | -4 | 0 | -1 | -21*
CCOc1ccc(OCCC(=O)NNC(=O)c2nn(C)c(=O)c3ccccc23)cc1 | . | 1 | -2 | 2
O=C(Nc1ccccc1)N1CCCCN2[C@@H](CO)[C@@H](c3ccc(C#Cc4ccccc4)cc3)[C@@H]2C1 | . | -6 | 0 | -56
C=CCn1c(COc2cccc(C)c2)nnc1SCn1nnc2ccccc2c1=O | -5 | 0 | 5 | -43*
COc1ccc(NC(=O)CN(C)C(=O)c2c(-c3ccccc3Cl)noc2C)cc1 | -6 | 1 | . | -2
O=C(/C=C\c1ccccc1OC(=O)c1ccccc1F)c1cc2ccccc2o1 | -5 | . | -3 | -23*
C[C@H]1CCCCO[C@@H](CN(C)C)[C@@H](C)CN([C@@H](C)CO)C(=O)c2cc(NC(=O)CCCN(C)C)ccc2O1 | . | 2 | 1 | -1
COc1ccc(CN(C)C[C@H]2Oc3ccc(NC(=O)C4CC4)cc3C(=O)N([C@H](C)CO)C[C@@H]2C)cc1 | . | -1 | -1 | 2
C[C@H]1CN([C@@H](C)CO)S(=O)(=O)c2ccc(/C=C/c3ccccc3)cc2O[C@@H]1CN(C)C(=O)CN1CCOCC1 | . | 6 | -5 | .
O=[N+]([O-])c1cnc(Sc2ccncn2)s1 | -20 | -4 | -4 | 5
CCOc1ccc(-n2c(SCC(=O)Nc3nccs3)nnc2-c2ccoc2C)cc1 | 179* | 0 | 12 | -12
CCC(=O)Nc1ccc2c(c1)OC[C@H](C)N(C(=O)C1CC1)C[C@@H](C)[C@@H](OC)CN(C)C2=O | . | -1 | 0 | -7
CO[C@@H]1CN(C)C(=O)c2cc(NC(=O)C3CCC3)ccc2OC[C@@H](C)N(Cc2nccs2)C[C@H]1C | . | 2 | 52 | -3
CC(C)CC#Cc1cnc2c(c1)C(=O)N([C@@H](C)CO)C[C@H](C)[C@H](CN(C)C(=O)c1ccc3c(c1)OCO3)O2 | . | 2 | 85* | -1
